Test results published in article PMC8263925 (The Journal of General Physiology, 2021).
Each block holds one compound with its values, some of them ahead of it.

Tests used:
Hv1 WT [1] = target: T1, Hv1 WT (Homo sapiens, UniProt Q96D96); test: Inside-out patch, pulsed application of inhibitor to the closed channel; assay type: cell-based; details: 100 µM pulses, membrane held at 0 mV or −80 mV
T1 sequence (Q96D96 1-273): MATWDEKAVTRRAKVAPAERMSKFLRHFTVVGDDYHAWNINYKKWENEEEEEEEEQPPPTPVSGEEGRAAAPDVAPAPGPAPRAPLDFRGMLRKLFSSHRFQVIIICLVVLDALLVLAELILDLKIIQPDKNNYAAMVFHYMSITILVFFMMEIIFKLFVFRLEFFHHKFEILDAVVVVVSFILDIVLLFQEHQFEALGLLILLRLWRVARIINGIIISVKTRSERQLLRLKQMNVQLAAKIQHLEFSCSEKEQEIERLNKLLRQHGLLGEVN
How it was run: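 WT channel, inside-out oocyte patches, pH 6.0. Test compound (100 µM) applied in 3 s pulses while the membrane was held closed at −40 mV, or at 0 mV or −80 mV. Current read after each pulse with a step to +120 mV. Control pulses of a reference Hv1 inhibitor given first to confirm complete washout between depolarizations.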

Hv1 WT [2] = target: T1, Hv1 WT; assay type: cell-based; details: for inhibition kinetics: fast and slow components: RDT = 0.2
How it was run: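 WT channel in inside-out oocyte patches, symmetric pH 6.0, 22 ± 1°C. Holding −40 mV, depolarization to +120 mV; relative depolarization time td/(tr + td) of 0.1, 0.2, 0.3 or 0.5. 50 µM perfused into bath, then washed out. End-pulse current normalized. Decay fitted double-exponentially (τfast, τslow, weights, c∞); recovery fitted single-exponentially. n = 7, 7, 5, 8 per RDT; SEM.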

Hv1 WT [3] = target: T1, Hv1 WT; details: 200 µM; ref Hong et al. (2013); cited from earlier work
Hv1 = details: full set of concentration points; ref Zhao et al., 2021; cited from earlier work

SMILES: N=C(N)Nc1nc2ccccc2[nH]1 [2GBI, 2-guanidinobenzimidazole, reference compound]
- inhibition when transiently perfused on closed channel (Hv1 WT [1]): failed to produce any inhibition
- return of current to original level upon washout (Hv1 WT [2]; after 50 μM, washout): a few seconds
- inhibition at 50 µM (Hv1 WT [2]; read-out: stable inhibited current level (of the original current)): ~50%
- G-V shift (Hv1 WT [3]): lack of G-V shift

SMILES: Nc1nc2ccccc2[nH]1 [ABI, 2-aminobenzimidazole, reference compound]
- extent and kinetics of proton current inhibition compared with 2GBI (Hv1 WT [2]; 50 μM, same conditions as 2GBI): inhibited the proton current to a smaller extent but with similar kinetics

SMILES: Cc1[nH]c(N)nc1CCC(O)c1cc(F)cc(F)c1 (stereo not shown) [HIFOH, 3-(2-amino-5-methyl-1H-imidazol-4-yl)-1-(3,5-difluorophenyl)propan-1-ol]
- inhibition kinetics: fast and slow components (Hv1 WT [2]; 50 μM): did not have a significant slow component

Continued, in another order:

- inhibition kinetics: fast and slow components (Hv1 WT [2]; 50 μM): with fast and slow components
SMILES: Cc1[nH]c(N)nc1/C=C/C(=O)c1cc(F)cc(F)c1 [HIFEN, (2E)-3-(2-amino-5-methyl-1H-imidazol-4-yl)-1-(3,5-difluorophenyl)prop-2-en-1-one]
- Hill coefficient (Hv1): 1.50 ± 0.11

- inhibition kinetics: fast and slow components (Hv1 WT [2]; 50 μM): with fast and slow components
SMILES: Cc1[nH]c(N)nc1CCC(=O)c1ccccc1 [HIFNF, 3-(2-amino-5-methyl-1H-imidazol-4-yl)-1-phenyl-propan-1-one]

- inhibition kinetics: fast and slow components (Hv1 WT [2]; 50 μM): with fast and slow components
SMILES: Cc1[nH]c(N)nc1CNC(=O)c1cc(F)cc(F)c1 [HIFNH, N-[(2-amino-5-methyl-1H-imidazol-4-yl)methyl]-3,5-difluorobenzamide]
